Data set [1] in a line: Acute toxicity in ip dosed Swiss-Webster mouse measured after 72 hrs. The format is organism-based. The following applies: in vivo.
Data set [2] concerns Candida albicans. The experiment in a line: Antifungal activity against Candida albicans ATCC 11651 assessed as inhibition of fungal growth up to 100 ug/ml after 16 hrs by spectrophotometer. The data set is classed as functional, organism-based. In outline: (§1)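 Yeast nitrogen base (pH 7.0), with compound at 10, 25, 50 and 100 µg/mL. Incubated 16 h at 37 °C with 150 rpm rotary shaking. Turbidity was read at 600 nm.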

The subject of data set [3] is Salmonella typhimurium. The experiment in a line: Mutagenicity in Salmonella typhimurium TA100 assessed as revertant colonies at 300 umol incubated under aerobic conditions in dark for 2 days by Ames test. The data set is classed as toxicity, organism-based. The following applies: salmonella enterica subsp. enterica serovar typhimurium, 48 h. In a few lines:
(§2)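 Ames plate-incorporation assay. Overnight TA-100 nutrient-broth culture, about 10^7 cells per plate. Compound solutions were adjusted to pH 7 and filter-sterilized, then mixed in a histidine-biotin-limited agar overlay on minimal glucose agar, with or without S-9. S-9 was the 9000g supernatant of 25% liver homogenate in 0.15 M KCl from phenobarbital-treated male Sprague-Dawley rats. Plates were incubated aerobically at 37 °C in the dark for 2 days, or anaerobically (Gas-Pak) for 16-17 h and then aerobically for 48 h. Revertants were counted in triplicate and averaged. Matched vehicle/condition background was subtracted.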
A general note: The Ames test detects mutagens through reverse mutation in bacteria.

In the next data set the test system is Pseudomonas aeruginosa. The experiment in a line: Antibacterial activity against Pseudomonas aeruginosa ATCC 27853 assessed as inhibition of bacterial growth at up to 100 ug/ml after 7 hrs by spectrophotometer. The data set is classed as functional, organism-based. In outline:
(§3)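 Tested at 10, 25, 50 and 100 µg/mL in Mueller-Hinton broth at 37 °C with rotary shaking at 150 rpm. Incubation was 16 h for E. coli and 7 h for P. aeruginosa. Growth was read turbidimetrically at 600 nm.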

The next data set relates to Escherichia coli. The experiment in a line: Antibacterial activity against Escherichia coli ATCC 25922 assessed as inhibition of bacterial growth at up to 100 ug/ml after 16 hrs by spectrophotometer. The data set is classed as functional, organism-based. In a few lines:
as §3

The test system of data set [4] is Salmonella typhimurium. The experiment in a line: Mutagenicity in Salmonella typhimurium TA100 assessed as revertant colonies at 300 umol incubated under aerobic conditions in dark for 2 days by Ames test in presence of Sprague-Dawley rat liver S9 fraction. The following applies: salmonella enterica subsp. enterica serovar typhimurium, s9, 48 h. The format is toxicity, organism-based. In a few lines: as §2

The subject of data set [5] is Candida albicans. The experiment in a line: Antifungal activity against Candida albicans clinical isolate assessed as inhibition of fungal growth up to 100 ug/ml after 16 hrs by spectrophotometer. The format is functional, organism-based. In outline: as §1
The subject of data set [6] is Salmonella typhimurium. The experiment in a line: Mutagenicity in Salmonella typhimurium TA100 assessed as revertant colonies at 300 umol incubated under anaerobic conditions for 16 to 17 hrs followed by 48 hrs under aerobic conditions by Ames test in presence of Sprague-Dawley rat liver S9 fraction. The note with it: salmonella enterica subsp. enterica serovar typhimurium. The format is toxicity, organism-based. In outline:
as §2

The test system of data set [7] is Mycolicibacterium smegmatis. The experiment in a line: Antibacterial activity against Mycobacterium smegmatis H607 assessed as inhibition of bacterial growth up to 100 ug/ml after 22 hrs by spectrophotometer. The data set is classed as functional, organism-based. In a few lines: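 Sauton synthetic medium, with compound at 10, 25, 50 and 100 µg/mL. Incubated 22 h at 37 °C with rotary shaking at 150 rpm. Growth was measured turbidimetrically at 600 nm.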

Data set [8] relates to Salmonella typhimurium. The experiment in a line: Mutagenicity in Salmonella typhimurium TA100 assessed as revertant colonies at 300 umol incubated under anaerobic conditions for 16 to 17 hrs followed by 48 hrs under aerobic conditions by Ames test. The data set is classed as toxicity, organism-based. The following applies: salmonella enterica subsp. enterica serovar typhimurium. In outline: as §2

Results on three molecules are retold here after ChEMBL document CHEMBL3244321, “Nitramino acids. Synthesis and biological evaluation of 1-nitroproline, 1-nitropipecolic acid, and N-nitrosarcosine” (J Med Chem, 1977).

Each structure is given as a SMILES string. The source made the active and inactive calls. The calls are words filed in the database; no cut-off is given here.

Broadly, the LD50 is the dose at which mortality reaches 50%. As for `O=C(O)C1CCCCN1[N+](=O)[O-]` (racemic), the LD50 at 72 h in [1] was 2100 µmol/kg. The inhibition result (in the data set on Candida albicans [2]; with Pseudomonas aeruginosa; in the data set with Escherichia coli; in the data set with Candida albicans [5]; in [7]) was “inactive” each time. The Activity entry with Salmonella typhimurium [3], in the data set with Salmonella typhimurium [4], with Salmonella typhimurium [6] and in the data set with Salmonella typhimurium [8] was “Non-toxic” each time.

On to `O=C(O)[C@@H]1CCCN1[N+](=O)[O-]`, for which the LD50 at 72 h in data set [1] stood at 1170 µmol/kg. Further, the inhibition result (in the data set with Candida albicans [2]; with Pseudomonas aeruginosa; in the data set with Escherichia coli; in the data set with Candida albicans [5]; in data set [7]) was “inactive” throughout. The Activity result with Salmonella typhimurium [3], in the data set on Salmonella typhimurium [4], with Salmonella typhimurium [6] and in the data set with Salmonella typhimurium [8] was “Non-toxic” in each case.

`O=C(O)[C@H]1CCCN1[N+](=O)[O-]` had an LD50 at 72 h in data set [1] of 1390 µmol/kg. Besides, the inhibition result (in the data set with Candida albicans [2]; with Pseudomonas aeruginosa; with Escherichia coli; in the data set on Candida albicans [5]; in [7]) was “inactive” throughout.
